Measurements: ChEMBL document CHEMBL1123286 (J Med Chem, 1986)
Where a SMILES comes first, the peptide text is derived from it. [ ]: non-standard residue; d: D form.

What was measured:
Mus musculus [1] = assay: In vivo opioid activity was evaluated by determining analgesia in the mouse by the tail-flick test, when administered through subcutaneous route; assay type: functional; details: sc
Outline: (§1)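 Swiss-Webster mice (23–25 g), tail-flick test with 55 °C water as the stimulus. Compound was given icv or sc in saline (4 μL), with latency read before and at various times after dosing. Cut-off was 10 s. %analgesia = (T−T0)/(10−T0)×100. At least 10 animals per dose; ED50 taken at time of peak activity. Naloxone pretreatment 0.5–1 mg/kg sc.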

Mus musculus [2] = assay: In vivo opioid activity was evaluated by determining analgesia in the mouse by the tail-flick test when administered through intracerebroventricular route; assay type: functional; outline: as §1
Mus musculus [3] = assay: In vivo opioid activity was evaluated by determining analgesia in the mouse by the tail-flick test when administered through intra cerebro ventricular route; details: Cardiac ventricle
Mus musculus [4] = assay: In vivo opioid activity was evaluated by determining analgesia in the mouse by the tail-flick test Relative potency with respect to morphine when administered through subcutaneous route; assay type: functional
Outline: (§2)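 Mouse tail-flick analgesia in Swiss-Webster mice (23–25 g) with 55 °C water, compound given icv or sc in saline (4 μL). Cut-off was 10 s; %analgesia was computed from pre- and post-dose latencies. At least 10 animals per dose, with ED50 taken at peak activity.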

Mus musculus [5] = assay: In vivo opioid activity was evaluated by determining analgesia in the mouse by the tail-flick test, relative potency with respect to morphine intracerebroventricular route; assay type: functional; outline: as §2
[6] = molecular target: Opioid receptors; mu/kappa/delta; assay: In vitro opioid inhibitory activity against in guinea pig ileum; assay type: functional, tissue-based, Cavia porcellus
Mus musculus [7] = assay: In vivo opioid activity was evaluated by determining analgesia in the mouse by the tail-flick test, when administered through Subcutaneous route; assay type: functional; details: sc; outline: as §1
[8] = molecular target: Opioid receptors; mu/kappa/delta (Homo sapiens, UniProt P41145+P41143+P35372); assay: In vitro inhibitory activity against opioid activity in guinea pig ileum, relative to H-Tyr-D-MetO-Phe-Gly-NH2; assay type: tissue-based; details: Cavia porcellus, target entry is the homologue from another species
Sequence of Opioid receptors; mu/kappa/delta (Homo sapiens, UniProt P41145+P41143+P35372) (P35372 whole entry, looked up): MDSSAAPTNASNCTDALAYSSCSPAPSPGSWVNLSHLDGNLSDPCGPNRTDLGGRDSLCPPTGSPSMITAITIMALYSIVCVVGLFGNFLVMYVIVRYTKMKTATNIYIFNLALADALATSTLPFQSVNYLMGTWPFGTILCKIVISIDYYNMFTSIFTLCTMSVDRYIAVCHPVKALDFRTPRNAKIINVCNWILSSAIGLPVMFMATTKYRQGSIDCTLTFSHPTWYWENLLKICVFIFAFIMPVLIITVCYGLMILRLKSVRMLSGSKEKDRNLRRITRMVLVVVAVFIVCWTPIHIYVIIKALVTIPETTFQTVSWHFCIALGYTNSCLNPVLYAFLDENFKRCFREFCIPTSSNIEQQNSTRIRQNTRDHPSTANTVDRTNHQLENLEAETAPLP
Sequence of Opioid receptors; mu/kappa/delta (Homo sapiens, UniProt P41145+P41143+P35372) (P41143 whole entry, looked up): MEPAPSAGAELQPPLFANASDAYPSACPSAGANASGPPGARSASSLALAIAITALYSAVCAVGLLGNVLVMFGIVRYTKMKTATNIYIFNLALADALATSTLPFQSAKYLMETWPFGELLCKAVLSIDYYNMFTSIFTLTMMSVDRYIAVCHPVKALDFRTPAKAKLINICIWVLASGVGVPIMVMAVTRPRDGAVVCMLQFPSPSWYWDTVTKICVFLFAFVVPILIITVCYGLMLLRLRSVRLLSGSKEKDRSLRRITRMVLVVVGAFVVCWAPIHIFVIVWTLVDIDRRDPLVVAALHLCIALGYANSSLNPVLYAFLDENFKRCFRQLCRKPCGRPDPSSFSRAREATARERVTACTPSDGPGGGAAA
Sequence of Opioid receptors; mu/kappa/delta (Homo sapiens, UniProt P41145+P41143+P35372) (P41145 whole entry, looked up): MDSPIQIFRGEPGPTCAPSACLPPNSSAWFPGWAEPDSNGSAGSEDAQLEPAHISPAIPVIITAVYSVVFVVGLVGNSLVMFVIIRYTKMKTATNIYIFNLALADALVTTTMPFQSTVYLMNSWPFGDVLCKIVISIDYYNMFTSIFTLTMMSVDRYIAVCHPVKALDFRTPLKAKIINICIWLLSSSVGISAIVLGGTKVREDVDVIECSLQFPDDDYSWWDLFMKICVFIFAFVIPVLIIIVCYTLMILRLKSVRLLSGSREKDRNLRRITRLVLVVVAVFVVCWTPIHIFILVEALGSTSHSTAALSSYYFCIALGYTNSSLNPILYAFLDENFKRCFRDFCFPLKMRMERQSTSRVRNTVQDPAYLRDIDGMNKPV

Mus musculus [9] = assay: In Vivo opioid activity was evaluated by determining analgesia in the mouse by the tail-flick test when administered through intra cerebro ventricular route; assay type: functional; outline: as §1
Mus musculus [10] = assay: In vivo opioid activity was evaluated by determining analgesia in the mouse by the tail-flick test, relative potency with respect to morphine intra cerebro ventricular route; assay type: functional; outline: as §2
Mus musculus [11] = assay: In vivo opioid activity was evaluated by determining analgesia in the mouse by the tail-flick test. Relative potency with respect to morphine when administered through subcutaneous route; assay type: functional; outline: as §2
Mus musculus [12] = assay: In vivo opioid activity was evaluated by determining analgesia in the mouse by the tail-flick test, Relative potency with respect to morphine intracerebroventricular route; assay type: functional; outline: as §2

| SMILES | ED50 (Mus musculus [1]) [µmol/kg] | ED50 (Mus musculus [2]) [pmol/mouse] | Relative potency (Mus musculus [4]) | Relative potency (Mus musculus [5]) | IC50 [6] [nM] | ED50 (Mus musculus [7]) [µmol/kg] | also measured |
| --- | --- | --- | --- | --- | --- | --- | --- |
| C[S+]([O-])CC[C@@H](NC(=O)[C@@H](N)Cc1ccc(O)cc1)C(=O)N[C@@H](Cc1ccccc1)C(=O)NCC(N)=O (some centres undefined) | 0.65 | 1.97 |  |  |  |  |  |
| CN1CC[C@]23c4c5ccc(O)c4O[C@H]2[C@@H](O)C=C[C@H]3[C@H]1C5 [MORPHINE] |  |  |  |  |  |  | ED50 (Mus musculus [3]): 3030 µmol/kg |
| CC(NC(=O)CNC(=O)[C@H](Cc1ccccc1)NC(=O)[C@@H](CC[S+](C)[O-])NC(=O)[C@@H](N)Cc1ccc(O)cc1)c1ccccc1 (some centres undefined) | 5.81 | 83.6 | 1.8 | 36 | 72.1 |  |  |
| CN(CC(=O)NC12CC3CC(CC(C3)C1)C2)C(=O)[C@H](Cc1ccccc1)NC(=O)[C@@H](CC[S+](C)[O-])NC(=O)[C@@H](N)Cc1ccc(O)cc1 (some centres undefined) |  | 60.6 | 2.3 | 50 | 25.5 | 4.82 |  |
| CSCC[C@@H](NC(=O)[C@@H](N)Cc1ccc(O)cc1)C(=O)N[C@@H](Cc1ccccc1)C(=O)NCC(N)=O (H-Y[dM]FG-NH2) |  |  |  |  | 97.6 | 12.1 | Relative potency [8]: 0.1; ED50 (Mus musculus [9]): 87.5 µmol/kg; Relative potency (Mus musculus [10]): 35; Relative potency (Mus musculus [11]): 0.9 |
| C[S+]([O-])CC[C@@H](NC(=O)[C@@H](N)Cc1ccc(O)cc1)C(=O)N[C@@H](Cc1ccccc1)C(=O)NCC(=O)NC12CC3CC(CC(C3)C1)C2 (some centres undefined) |  | 30.4 | 2.8 | 100 | 22 | 3.93 |  |
| C[S+]([O-])CC[C@@H](NC(=O)[C@@H](N)Cc1ccc(O)cc1)C(=O)N[C@@H](Cc1ccccc1)C(=O)NCC(=O)NCc1ccccc1 (some centres undefined) | 3.51 | 18.1 | 3.1 |  | 21 |  | Relative potency (Mus musculus [12]): 167 |
